According to ChEMBL document CHEMBL1177648, “Synthesis and anti breast cancer activity of biphenyl based chalcones” (Bioorg Med Chem, 2010):
Active and inactive are the calls of the source. The calls are words filed in the database; no cut-off is given here.

Tests used:
MDA-MB-231 [1] = assay: Cytotoxicity against human MDA-MB-231 cells after 24 hrs by MTT assay; format: functional, cell-based
How it was run: (§1)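 Cells seeded at 1 × 10⁴/well in DMEM with 10% FBS and held 24 h at 37 °C in CO₂. Compounds diluted in culture medium and incubated 24 h. Medium removed, MTT (5 mg/ml) added for 4 h, formazan dissolved in DMSO, absorbance read at 540 nm. Viability given as percent of untreated cells.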

MCF7 = assay: Cytotoxicity against human MCF7 cells after 24 hrs by MTT assay; format: functional, cell-based; how it was run: as §1
HEK293 = assay: Cytotoxicity against HEK293 cells after 24 hrs by MTT assay; format: cell-based, Homo sapiens; how it was run: as §1
HeLa = assay: Cytotoxicity against human HeLa cells after 24 hrs by MTT assay; format: functional, cell-based; how it was run: as §1
MDA-MB-231 [2] = assay: Induction of apoptosis in human MDA-MB-231 cells assessed as increase in caspase level at 5 uM after 24 hrs; format: functional, cell-based
How it was run: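 MDA-MB231 cells kept serum-deprived for 4 h, then treated 24 h at 5 µM. Cells incubated with caspase substrate DEVD-rhodamine-110 in a homogeneous caspase assay. Fluorescence of released rhodamine-110 measured at […].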

MDA-MB-231 [3] = assay: Cell cycle arest in human MDA-MB-231 cells assessed as increase in p21 mRNA expression at 5 uM after 24 hrs by RT-PCR; format: functional, cell-based
How it was run: (§2)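 MDA-MB231 cells (1 × 10⁶) grown overnight in six-well plates, treated at 5 µM. Total RNA isolated with Trizol, 1 µg digested with DNase I, then reverse transcribed. Relative mRNA levels of cyclin A1, bax, bcl-2, p21 and p53 measured by real-time PCR against untreated control.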

MDA-MB-231 [4] = assay: Cell cycle arrest in human MDA-MB-231 cells assessed as reduction in bcl2 mRNA expression at 5 uM after 24 hrs by RT-PCR; format: functional, cell-based; how it was run: as §2
MDA-MB-231 [5] = assay: Cell cycle arrest in human MDA-MB-231 cells assessed as decrease in S phase at 5 uM after 24 hrs annexin-V FITC and PI staining by flow cytometry; format: functional, cell-based
MDA-MB-231 [6] = assay: Induction of apoptosis in human MDA-MB-231 cells assessed as reduction in membrane potential at 5 uM after 24 hrs by flow cytometry; format: functional, cell-based
How it was run: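 MDA-MB-231 cells treated 24 h at 5 µM, collected by trypsinization and washed with PBS. Cells loaded with JC-1 for 15 min at 37 °C, rinsed three times in phenol-red-free high-glucose DMEM and resuspended in prewarmed medium. Membrane potential taken as the red/green (590/530 nm) fluorescence ratio.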

MDA-MB-231 [7] = assay: Induction of apoptosis in human MDA-MB-231 cells assessed as early apoptotic cells at 5 uM after 24 hrs annexin-V FITC and PI staining by flow cytometry; format: functional, cell-based
How it was run: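 MDA-MB231 cells (1 × 10⁶) grown overnight in six-well plates, then given 5 µM final compound or vehicle (0.001% DMSO) for 24 h. Floating and adherent cells harvested by trypsinization and washed with PBS. 1 × 10⁵ cells stained with Annexin V-FITC and propidium iodide and analysed by flow cytometry with 488 nm excitation; Annexin V-FITC read at 535 nm emission.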

MDA-MB-231 [8] = assay: Cell cycle arrest in human MDA-MB-231 cells assessed as increase in p53 mRNA expression at 5 uM after 24 hrs by RT-PCR; format: functional, cell-based; how it was run: as §2
MDA-MB-231 [9] = assay: Cell cycle arest in human MDA-MB-231 cells assessed as increase in sub G1 phase at 5 uM after 24 hrs annexin-V FITC and PI staining by flow cytometry; format: functional, cell-based
MDA-MB-231 [10] = assay: Cell cycle arrest in human MDA-MB-231 cells assessed as reduction in cyclin A1 mRNA expression at 5 uM after 24 hrs by RT-PCR; format: functional, cell-based; how it was run: as §2
MDA-MB-231 [11] = assay: Cell cycle arrest in human MDA-MB-231 cells assessed as increase in bax mRNA expression at 5 uM after 24 hrs by RT-PCR; format: functional, cell-based; how it was run: as §2
[12] = Homo sapiens, MDA-MB-231, 24 h, read-out: IC50
[13] = Homo sapiens, MCF7, 24 h, read-out: IC50
[14] = Homo sapiens, HEK293, 24 h, read-out: IC50
[15] = Homo sapiens, HeLa, 24 h, read-out: IC50

SMILES | IC50 (MDA-MB-231 [1]; [12]) | IC50 (MCF7; [13]) | IC50 (HEK293; [14]) | IC50 (HeLa; [15]) | IC50 (HEK293; hek293) | IC50 (HeLa; hela) | also measured
CC/C(=C(\c1ccccc1)c1ccc(OCCN(C)C)cc1)c1ccccc1 [TAMOXIFEN] | 10 µM | 8.9 µM | 10 µM | 12.5 µM |  |  | 
Cc1cc(O)c(C(=O)/C=C/c2ccc(F)cc2)c(-c2ccccc2)c1C(=O)/C=C/c1ccc(F)cc1 | 20 µM | 20 µM |  | 30 µM | Not Active |  | 
Cc1cc(O)c(C(=O)/C=C/c2ccc(Br)cc2)c(-c2ccc(Br)cc2)c1C(=O)/C=C/c1ccc(Br)cc1 | 18 µM | 15 µM | 30 µM | 30 µM |  |  | 
Cc1cc(O)c(C(=O)/C=C/c2ccc(OCc3ccccc3)cc2)c(-c2ccccc2)c1C(=O)/C=C/c1ccc(OCc2ccccc2)cc1 | 10 µM | 10 µM | 30 µM | 20 µM |  |  | 
Cc1cc(O)c(C(=O)/C=C/c2ccccc2)c(-c2ccc(Cl)cc2)c1C(=O)/C=C/c1ccccc1 | 4.4 µM | 15 µM | 5 µM |  |  | Not Active | Activity (MDA-MB-231 [2]): Active; Activity (MDA-MB-231 [3]): Active; Activity (MDA-MB-231 [4]): Active; Activity (MDA-MB-231 [5]): Active; Activity (MDA-MB-231 [6]): Active; Activity (MDA-MB-231 [7]): Active; Activity (MDA-MB-231 [8]): Active; Activity (MDA-MB-231 [9]): Active; Activity (MDA-MB-231 [10]): Active
Cc1cc(O)c(C(=O)/C=C/c2ccc(Br)cc2)c(-c2ccccc2)c1C(=O)/C=C/c1ccc(Br)cc1 | 10 µM | 10 µM | 10 µM | 33.5 µM |  |  | 
COc1ccc(/C=C/C(=O)c2c(C)cc(O)c(C(=O)/C=C/c3ccc(OC)cc3)c2-c2ccc(Br)cc2)cc1 |  |  |  |  | Not Active | Not Active | IC50 (MDA-MB-231 [1]; mda-mb-231): Not Active; IC50 (MCF7; mcf7): Not Active
Cc1cc(O)c(C(=O)/C=C/c2cccc3ccccc23)c(-c2ccccc2)c1C(=O)/C=C/c1cccc2ccccc12 |  | 30 µM |  |  | Not Active | Not Active | IC50 (MDA-MB-231 [1]; mda-mb-231): Not Active
Cc1cc(O)c(C(=O)/C=C/c2ccc(Br)cc2)c(-c2ccc(OCc3ccccc3)cc2)c1C(=O)/C=C/c1ccc(Br)cc1 | 30 µM | 30 µM | 20 µM |  |  | Not Active | 
Cc1cc(O)c(C(=O)/C=C/c2ccccc2)c(-c2ccc(OCc3ccccc3)cc2)c1C(=O)/C=C/c1ccccc1 |  |  |  |  | Not Active | Not Active | IC50 (MDA-MB-231 [1]; mda-mb-231): Not Active; IC50 (MCF7; mcf7): Not Active
COc1ccc(/C=C/C(=O)c2c(C)cc(O)c(C(=O)/C=C/c3ccc(OC)c(OC)c3)c2-c2ccc(OCc3ccccc3)cc2)cc1OC | 22 µM | 30 µM | 30 µM |  |  | Not Active | 
Cc1cc(O)c(C(=O)/C=C/c2ccc(Cl)cc2)c(-c2ccc(Cl)cc2)c1C(=O)/C=C/c1ccc(Cl)cc1 | 30 µM | 28 µM |  |  | Not Active | Not Active | 
Cc1cc(O)c(C(=O)/C=C/c2ccc3ccccc3c2)c(-c2ccc(Cl)cc2)c1C(=O)/C=C/c1ccc2ccccc2c1 |  |  |  |  | Not Active | Not Active | IC50 (MDA-MB-231 [1]; mda-mb-231): Not Active; IC50 (MCF7; mcf7): Not Active
Cc1cc(O)c(C(=O)/C=C/c2ccc3ccccc3c2)c(-c2ccccc2)c1C(=O)/C=C/c1ccc2ccccc2c1 | 30 µM | 31.5 µM |  |  | Not Active | Not Active | 
Cc1cc(O)c(C(=O)/C=C/c2ccc(F)cc2)c(-c2ccc(OCc3ccccc3)cc2)c1C(=O)/C=C/c1ccc(F)cc1 | 15 µM | 28 µM | 30 µM | 25 µM |  |  | 
Cc1cc(O)c(C(=O)/C=C/c2ccccc2Cl)c(-c2ccc(Cl)cc2)c1C(=O)/C=C/c1ccccc1Cl | 29 µM | 30 µM | 30 µM |  |  | Not Active | 
Cc1cc(O)c(C(=O)/C=C/c2ccc(F)cc2)c(-c2ccc(Br)cc2)c1C(=O)/C=C/c1ccc(F)cc1 | 22.3 µM | 20 µM | 20 µM |  |  | Not Active | 
Cc1cc(O)c(C(=O)/C=C/c2ccccc2)c(-c2ccc(Br)cc2)c1C(=O)/C=C/c1ccccc1 | 8 µM | 10 µM | 30 µM | 30 µM |  |  | 
Cc1cc(O)c(C(=O)/C=C/c2cccc(Cl)c2)c(-c2ccccc2)c1C(=O)/C=C/c1cccc(Cl)c1 | 4.67 µM | 20 µM | 15 µM | 22 µM |  |  | Activity (MDA-MB-231 [2]): Active; Activity (MDA-MB-231 [3]): Active; Activity (MDA-MB-231 [4]): Active; Activity (MDA-MB-231 [5]): Active; Activity (MDA-MB-231 [6]): Active; Activity (MDA-MB-231 [7]): Active; Activity (MDA-MB-231 [8]): Active; Activity (MDA-MB-231 [9]): Active; Activity (MDA-MB-231 [11]): Active; Activity (MDA-MB-231 [10]): Active
COc1ccc(/C=C/C(=O)c2c(C)cc(O)c(C(=O)/C=C/c3ccc(OC)c(OC)c3)c2-c2ccccc2)cc1OC |  |  |  |  | Not Active | Not Active | IC50 (MDA-MB-231 [1]; mda-mb-231): Not Active; IC50 (MCF7; mcf7): Not Active
COc1ccc(/C=C/C(=O)c2c(C)cc(O)c(C(=O)/C=C/c3ccc(OC)cc3)c2-c2ccc(OCc3ccccc3)cc2)cc1 | 12 µM | 30 µM | 28 µM | 28 µM |  |  | 
COc1ccc(/C=C/C(=O)c2c(C)cc(O)c(C(=O)/C=C/c3ccc(OC)cc3)c2-c2ccccc2)cc1 |  |  |  |  | Not Active | Not Active | IC50 (MDA-MB-231 [1]; mda-mb-231): Not Active; IC50 (MCF7; mcf7): Not Active
Cc1cc(O)c(C(=O)/C=C/c2ccc(OCc3ccccc3)cc2)c(-c2ccc(Br)cc2)c1C(=O)/C=C/c1ccc(OCc2ccccc2)cc1 | 20 µM | 20 µM | 25 µM |  |  | Not Active | 
Cc1cc(O)c(C(=O)/C=C/c2ccccc2Cl)c(-c2ccccc2)c1C(=O)/C=C/c1ccccc1Cl |  |  |  |  | Not Active | Not Active | IC50 (MDA-MB-231 [1]; mda-mb-231): Not Active; IC50 (MCF7; mcf7): Not Active
Cc1cc(O)c(C(=O)/C=C/c2ccc(OCc3ccccc3)cc2)c(-c2ccc(OCc3ccccc3)cc2)c1C(=O)/C=C/c1ccc(OCc2ccccc2)cc1 | 20 µM | 26 µM | 30 µM |  |  | Not Active | 
Cc1cc(O)c(C(=O)/C=C/c2ccc(Cl)cc2)c(-c2ccccc2)c1C(=O)/C=C/c1ccc(Cl)cc1 | 7.9 µM | 10 µM | 10 µM | 30 µM |  |  | 
Cc1cc(O)c(C(=O)/C=C/c2ccccc2)c(-c2ccccc2)c1C(=O)/C=C/c1ccccc1 | 8.5 µM | 10 µM |  |  | Not Active | Not Active | 
Cc1cc(O)c(C(=O)/C=C/c2ccc(Cl)cc2)c(-c2ccc(Br)cc2)c1C(=O)/C=C/c1ccc(Cl)cc1 | 15 µM | 20 µM | 25 µM | 32 µM |  |  | 
Cc1cc(O)c(C(=O)/C=C/c2cccc3ccccc23)c(-c2ccc(Cl)cc2)c1C(=O)/C=C/c1cccc2ccccc12 | 30 µM | 30 µM | 30 µM |  |  | Not Active | 
Cc1cc(O)c(C(=O)/C=C/c2ccc(Cl)cc2)c(-c2ccc(OCc3ccccc3)cc2)c1C(=O)/C=C/c1ccc(Cl)cc1 | 30 µM |  |  |  | Not Active | Not Active | IC50 (MCF7; mcf7): Not Active
